From ChEMBL document CHEMBL1142063, “Synthesis of omeprazole analogues and evaluation of these as potential inhibitors of the multidrug efflux pump NorA of Staphylococcus aureus” (2007) come the findings set out here.

For assay [1], the system named is Staphylococcus aureus. Nature of the assay: Antibacterial activity against Staphylococcus aureus SA1199 at 5 ug by disk diffusion method. As to conditions: read-out: IZ. (In general: A growth-free zone around the sample is the usual read-out of agar diffusion tests.)
The subject of assay [2] is Staphylococcus aureus. Kind of assay: Antibacterial activity against Staphylococcus aureus SA1199B overexpressing NorA at 30 ug by disk diffusion method. The settings on record: read-out: IZ. The assay is classed as functional. The essentials:
(§1)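 Agar diffusion on Mueller-Hinton agar (adjusted to 20 μg/ml Ca²⁺ and 10 μg/ml Mg²⁺), used plain or with the efflux inhibitor incorporated at the stated concentration. Disks were 5 μg for the fluoroquinolones and 30 μg for chloramphenicol. Plates were incubated overnight at 37°C, and inhibition zone diameters were measured. Values are means of at least three independent experiments.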

In assay [3] the test system is Staphylococcus aureus. Nature of the assay: Increase in 5 ug moxifloxacin antibacterial activity against Staphylococcus aureus SA1199B mutant overexpressing NorA at 128 ug/ml by disk diffusion method. It is filed as functional. The essentials:
as §1

Assay [4] relates to Staphylococcus aureus. Kind of assay: Increase in 16 ug/ml Norfloxacin accumulation in Staphylococcus aureus SA1199B mutant overexpressing NorA at 128 ug/ml after 20 mins. It is filed as functional. The essentials:
(§2)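 SA-1199B was grown to mid-exponential phase in MH broth (4–5 h, 37°C, shaken), then washed and resuspended in 50 mM sodium phosphate, pH 7.0. Cells got norfloxacin at one-quarter MIC, alone or with inhibitor at 128 μg/ml. At 5–20 min, cells were spun through silicone-paraffin oil into orthophosphoric acid. Norfloxacin was measured by HPLC fluorescence (ex 240/[…]) as ng/mg BCA protein. Means of triplicate experiments.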

The subject of assay [5] is Staphylococcus aureus. Kind of assay: Increase in 5 ug levofloxacin antibacterial activity against Staphylococcus aureus SA1199B mutant overexpressing NorA at 128 ug/ml by disk diffusion method. It is filed as functional. The essentials: as §1
The subject of assay [6] is Staphylococcus aureus. Kind of assay: Increase in 5 ug sparfloxacin antibacterial activity against Staphylococcus aureus SA1199B mutant overexpressing NorA at 128 ug/ml by disk diffusion method. It is filed as functional. The essentials:
as §1

The test system of assay [7] is Staphylococcus aureus. Nature of the assay: Increase in 16 ug/ml Norfloxacin accumulation in Staphylococcus aureus SA1199B mutant overexpressing NorA measured per milligram of cell protein at 128 ug/ml after 20 mins. It is filed as functional, organism-based. The essentials: as §2
Assay [8] concerns Staphylococcus aureus. Kind of assay: Increase in 16 ug/ml Norfloxacin accumulation in Staphylococcus aureus SA1199B mutant overexpressing NorA measured per mg of cell protein at 128 ug/ml after 5 mins. It is filed as functional, organism-based. Summed up: as §2
Assay [9] deals with Staphylococcus aureus. Nature of the assay: Increase in 5 ug ciprofloxacin antibacterial activity against Staphylococcus aureus SA1199B mutant overexpressing NorA at 128 ug/ml by disk diffusion method. It is filed as functional. Summed up: as §1
Assay [10] deals with Staphylococcus aureus. Kind of assay: Increase in 64 ug/ml Norfloxacin antibacterial activity against Staphylococcus aureus SA1199B mutant overexpressing NorA at 128 ug/ml by checker board method. It is filed as functional.
The test system of assay [11] is Staphylococcus aureus. Kind of assay: Increase in 5 ug ofloxacin antibacterial activity against Staphylococcus aureus SA1199B mutant overexpressing NorA at 128 ug/ml by disk diffusion method. It is filed as functional. The essentials: as §1
Assay [12] deals with Staphylococcus aureus. Kind of assay: Increase in 30 ug chloramphenicol antibacterial activity against Staphylococcus aureus SA1199B mutant overexpressing NorA at 128 ug/ml by disk diffusion method. The assay is classed as functional. Summed up: as §1
For assay [13], the system named is Staphylococcus aureus. Kind of assay: Antibacterial activity against Staphylococcus aureus. The assay is classed as functional. Summed up:
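Tube broth dilution MIC against SA-1199 and NorA-overproducing SA-1199B in Mueller-Hinton broth with 20 μg/ml Ca²⁺ and 10 μg/ml Mg²⁺. Inoculum was a 4–5 h 37°C culture diluted 1/10 (≈10⁶ CFU/ml). Compound range was 512 to 1 μg/ml, dissolved in DMSO (final ≤4%).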

Assay [14] deals with Staphylococcus aureus. Kind of assay: Increase in 5 ug Norfloxacin antibacterial activity against Staphylococcus aureus SA1199B mutant overexpressing NorA at 128 ug/ml by disk diffusion method. The assay is classed as functional. Summed up: as §1
Assay [15] deals with Staphylococcus aureus. Kind of assay: Increase in 16 ug/ml Norfloxacin accumulation in wild type Staphylococcus aureus SA1199 at 128 ug/ml after 20 mins. The assay is classed as functional. The essentials:
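Mid-exponential SA-1199 cells were washed and resuspended in 50 mM sodium phosphate, pH 7.0. They were exposed at time zero to norfloxacin at one-quarter MIC, alone or with EPI at 128 μg/ml. At 5–20 min, cells were spun through silicone-paraffin oil into orthophosphoric acid. Lysate norfloxacin was measured by C18 HPLC with fluorescence detection (ex 240, em 280 nm) and normalized to BCA protein (ng/mg). Triplicate experiments, mean reported.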

Assay [16] has as its system Staphylococcus aureus. Kind of assay: Increase in 16 ug/ml Norfloxacin antibacterial activity against Staphylococcus aureus SA1199B mutant overexpressing NorA at 128 ug/ml after 24 hrs by time-kill curve method. The assay is classed as functional, organism-based. The essentials:
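Log-phase SA-1199B inoculum at 10⁶ CFU/ml in MH broth with norfloxacin 16 μg/ml plus inhibitor 128 μg/ml, 37°C. Viable counts were taken by dilution plating in triplicate on MH agar at 0, 2, 4, 8 and 24 h. Results are expressed as log percentage survival, means of three experiments. Sensitivity limit was 1 log₁₀ CFU/ml.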

Assay [17] concerns Staphylococcus aureus. Nature of the assay: Increase in 2 ug/ml Norfloxacin antibacterial activity against wild type Staphylococcus aureus SA1199 at 128 ug/ml by checker board method. It is filed as functional.

Activity calls are given as the source filed them. Where only a bound is given, the exact number is not on record here.

For `C[C@@H]1CN(c2c(F)c(N)c3c(=O)c(C(=O)O)cn(C4CC4)c3c2F)C[C@H](C)N1` [SPARFLOXACIN], the zone of inhibition at 5 µg/disc in the assay with Staphylococcus aureus [1] came out at 30 mm.
Turning to `O=C(N[C@H](CO)[C@H](O)c1ccc([N+](=O)[O-])cc1)C(Cl)Cl` [CHLORAMPHENICOL], in the assay with Staphylococcus aureus [2], the zone of inhibition at 30 µg/disc turned out to be 24 mm.
Usually MIC stands for the smallest concentration in the dilution series that meets the test's criterion for growth inhibition. As to `COc1ccc2[nH]c([S+]([O-])Cc3nc4cc(Cl)ccc4n4cccc34)nc2c1` (configuration not stated), the “inhibition zone (IZ)” value with Staphylococcus aureus [3] is listed as 28 mm; in the assay on Staphylococcus aureus [5] it was 27 mm; with Staphylococcus aureus [6], 28 mm; in the assay with Staphylococcus aureus [9], 25 mm; in the assay with Staphylococcus aureus [11], 26 mm; with Staphylococcus aureus [12], 27 mm. For the same compound, the “inhibition zone (IZ)” value with Staphylococcus aureus [14] is on record as 18 mm. Also, the figures for the Activity in the assay with Staphylococcus aureus [4] and with Staphylococcus aureus [15] were 40% and 10%, respectively. In addition, the Drug uptake was found to be 400 ng/mg in the assay with Staphylococcus aureus [7] and 270 ng/mg in the assay with Staphylococcus aureus [8]. For the same compound, the MIC is 4 µg/mL in the assay with Staphylococcus aureus [10], greater than 512 µg/mL in the assay on Staphylococcus aureus [13] and 1 µg/mL in the assay on Staphylococcus aureus [17]. Also, in the assay on Staphylococcus aureus [16], the result was Active.
